From the EternaBench riboswitch data

System: MS2 coat protein
Assay: apparent Kd, MS2 coat protein; higher = weaker binding; RNA-MaP array; FMN 200 µM where present
Method in brief: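 Designs were transcribed by stalled E. coli RNA polymerase on Illumina sequencing-chip clusters. They were titrated with SNAP-549-labelled MS2 coat protein from 0.7 or 1.5 nM, doubling to 3 µM, without and then with constant ligand. Buffer: 100 mM Tris-HCl pH 7.5, 80 mM KCl, 4 mM MgCl2, BSA, DTT, yeast tRNA, Tween-20. Green signal was normalised to red-channel RNA signal and control-cluster median Fmax. Apparent Kd is the median of filtered per-cluster binding-curve fits.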

[1] = designed as: OFF switch for flavin mononucleotide, no ligand
[2] = ligand present: flavin mononucleotide, designed as: OFF switch for flavin mononucleotide
[3] = designed as: ON switch for flavin mononucleotide, no ligand
[4] = ligand present: flavin mononucleotide, designed as: ON switch for flavin mononucleotide

## UAUUAGUGAGGAUAUGAGUCGUAGAACAAUAGUACUACGUCUCAGAAGGUACAUGAGGAUCACCCAUGUUCCUC
[1]
  apparent Kd: 19 nM
[2]
  apparent Kd: 22.8 nM

## UUAAACGGAGGAUAUACAUUUUUUUUAUUAUCCUCAUUAAAACAUGAGGAUCACCCAUGUAGAAGGCCGAAAUU
[1]
  apparent Kd: 79.6 nM
[2]
  apparent Kd: 292 nM

## UCUUGUGUUGAGGAUAUGCGCCGGCUCGCUGGCGCAGAAGGCGGCACAUGAGGAUCACCCAUGUCAGUUCGCGU
[1]
  apparent Kd: 326 nM
[2]
  apparent Kd: 78 nM

## AUUAUACAUGAGGAUCACCCAUGUCAACAAAGUCGAGGAUAUGGGCAAAUAAAAUAAGAACCAGAAGGCGAAUAAU
[3]
  apparent Kd: 238 nM
[4]
  apparent Kd: 61 nM

## CCCGUGUAAGGAUAUGACAAUGGUAUCUUCGGAUACCAUUGUCAGAAGGUACAUGAGGAUCACCCAUGUAACAC
[1]
  apparent Kd: 28.8 nM
[2]
  apparent Kd: 108 nM

## AUGUUAUUCUGAGGAUAUUGUUUAUUCUUCUCACAUGAGGAUCACCCAUGUUUCCGUGUUUACCGCAAGAAGGCAGUUUUGUUU
[1]
  apparent Kd: 29.9 nM
[2]
  apparent Kd: 27.5 nM

## UCCGGAGUAGGAUAUACGGUGUAAUGACACGGCGUCGAUCAACAUGAGGAUCACCCAUGUAGAAGGACUGCGUC
[1]
  apparent Kd: 14.4 nM
[2]
  apparent Kd: 15.9 nM

## CUGAUGUGAGGAUAUCAACGCCAUGUCUUUGACAUGGCGCAUGAGAAGGCACAUGAGGAUCACCCAUGUUCUUC
[1]
  apparent Kd: 36 nM
[2]
  apparent Kd: 640 nM

## AAGCGAAAGCUAAAAUAUCUAUCAGAGGAUAUUUAUGAUACAUGAGGAUCACCCAUGUGGCACUGGGAGAAGGCUGAUAGAUAA
[3]
  apparent Kd: 11.6 nM
[4]
  apparent Kd: 6.15 nM

## UUACCUCAUGAGAAGGACAUGAGGAUCACCCAUGUAGGAUAUCGUGGAAGACUGGUAUUGAAUCUUCGGAUUCAAUACCUGUCU
[3]
  apparent Kd: 317 nM
[4]
  apparent Kd: 15.7 nM

## GUAAACGAUCAGGAUAUAUCAAAUAAUAGCUUGAUAGAAGGGAUCACAUGAGGAUCACCCAUGUGAUCUUCUUU
[1]
  apparent Kd: 13.6 nM
[2]
  apparent Kd: 14.8 nM

## GCCAGGAUGUGAGGAUAUGCUGAGGAUAACUCAGCAGAAGGCACAUGAGGAUCACCCAUGUACACUUAUCAUAAAUACCCUGGC
[1]
  apparent Kd: 11.9 nM
[2]
  apparent Kd: 16.3 nM

## CAGCAUCAUGUAGGAUAUGCGUGGCGAAGCUAUGCAGAAGGACAUGAGGAUCACCCAUGUCUUACCUAGCGUACUAGGUUGCUG
[1]
  apparent Kd: 7.3 nM
[2]
  apparent Kd: 16.6 nM

## GGGAGACAUGAGGAUCACCCAUGUGAAAACGUGUGAGGAUAUGUAUGGAAACCAUACUGUACAGAAGGCACUUGUC
[3]
  apparent Kd: 53.8 nM
[4]
  apparent Kd: 41 nM

## AAAUGAUGUCAGGAUAUUGACGUUAAAAGAACGCAAGAAGGGACAACAUGAGGAUCACCCAUGUGGUCCUAUAA
[1]
  apparent Kd: 14.9 nM
[2]
  apparent Kd: 34 nM

## AUCUUGAGAGGAUAUACAUGAGGAUCACCCAUGUUGCUAACACCAUGCGCUCAUUUACGUAGAAGGCUCAUCCG
[1]
  apparent Kd: 21.1 nM
[2]
  apparent Kd: 40.4 nM

## GCUCUAUGCUAGAAGGCGUGAAACAUGAGGAUCACCCAUGUCAAAGACGUGAGGAUAUAGCAUAGAGCAAAAGUGCGAAAGCAC
[3]
  apparent Kd: 5.49 nM
[4]
  apparent Kd: 5.29 nM

## AAGAAGUCAGGAUAUGCAUGGCGGGACUUGCGUCGUGGCGUGCAGAAGGGACAUGAGGAUCACCCAUGUAAAGC
[1]
  apparent Kd: 49.8 nM
[2]
  apparent Kd: 42.4 nM

## GCAAAGCCUGACAUGAGGAUCACCCAUGUUAGAUUGUUAUGUCAGGAUAUUGUCUAGCAACUAGACAAGAAGGGAUGCUUUGCC
[3]
  apparent Kd: 603 nM
[4]
  apparent Kd: 50.9 nM

## AGUAAGAUGCAGAAGGUGUUAGCUAGAGCUACGACAUGAGGAUCACCCAUGUACUAGAAACAGUACAAGGAUAUGCAUCUUACG
[3]
  apparent Kd: 16.6 nM
[4]
  apparent Kd: 6.47 nM

## UUUCCGCGAGGAUAUGCGGGUUGUGCUUUUCAUUUCUUACAACAUGAGGAUCACCCAUGUAGAAGGUGCUUCUU
[1]
  apparent Kd: 174 nM
[2]
  apparent Kd: 156 nM

## UGCGGUAGAGGAUAUACGUAGAACUAGGUUCAUGUAAAACUACAUGAGGAUCACCCAUGUAGAAGGCUAUCGCU
[1]
  apparent Kd: 17 nM
[2]
  apparent Kd: 22.4 nM

## CGUGAAGGCUGGCCGAUAUAGUCGAGAAGGGUCCACAUGAGGAUCACCCAUGUGAGCCUUGGUGGACAGGAUAUCGAUGGCCGU
[1]
  apparent Kd: 46.7 nM
[2]
  apparent Kd: 15.2 nM

## AUUGAUGUUGAGGAUAUGCUUUUAUUUGUUCUUGCAGAAGGCGAUACAUGAGGAUCACCCAUGUUCAUGGAAGU
[1]
  apparent Kd: 51.6 nM
[2]
  apparent Kd: 46.6 nM

## CAAAACAUCUCCGUGUUUGUCGAACAUGAGGAUCACCCAUGUAGAAGGCAUCGCGCGACGCAGGAUGAGGAUAUACGCUGGAUG
[1]
  apparent Kd: 6.43 nM
[2]
  apparent Kd: 11 nM

## UGCGAACAGGCUAACAUGAGGAUCACCCAUGUGGACUCAUGGUAGGAUAUCGGGAAGGAGGAAACCGAGAAGGGCCGGUGAGCA
[3]
  apparent Kd: 133 nM
[4]
  apparent Kd: 77.5 nM

## UUGGACGUCGUAGGAUAUGUAGGAUAUUCCUACAUGAGGAUCACCCAUGUUGAUAUGGAAGAAGGACAGAAGGACGAUGUCCAU
[3]
  apparent Kd: 31.8 nM
[4]
  apparent Kd: 4.64 nM

## ACCUUACAUGAGGAUCACCCAUGUUAGGAUAUCUCGCCUGCGCAAUCACAGCGCAGGCAGAGAAGGGACGCGGG
[1]
  apparent Kd: 30.3 nM
[2]
  apparent Kd: 32.1 nM

## GUAGCCGACCAGAAGGGUGACAUGAGGAUCACCCAUGUAGAUGUGUUCCCGCUUGGGAGCCGUCCACAGGAUAUGGUUGGUUAU
[3]
  apparent Kd: 54.1 nM
[4]
  apparent Kd: 38.3 nM

## AGAAACUACGAGAAGGACAUAUGGUACUUCAGCUACAUGAGGAUCACCCAUGUAGGAUAUCGUAGUUUCAGGAUCGUGAGAUCA
[1]
  apparent Kd: 5.65 nM
[2]
  apparent Kd: 6.02 nM

## GGAGCCGGCACUGAGGAUAUUCAUAUUAAAACAUGAGGAUCACCCAUGUAGGCCAGAAGGCCUUGGGAGAAGGCGGGUCGGCCCG
[3]
  apparent Kd: 531 nM
[4]
  apparent Kd: 35.3 nM

## GCGGAGAUACAGAAGGGAUAAGCCCUGGGCUAAUCAGGAUAUGUACGACGCAUCGUACAUGAGGAUCACCCAUGUAGCCGCUUG
[3]
  apparent Kd: 483 nM
[4]
  apparent Kd: 85.6 nM

## AAAACACAUGAGGAUCACCCAUGUGAGGAUAUGUUAAUUUCGGCCAAAGCCGAAAUUAACAGAAGGCACAUAAA
[1]
  apparent Kd: 49.9 nM
[2]
  apparent Kd: 45.1 nM

## UUAAAUCAUGUAGGAUAUGCAUGGCGAAGCUACGCAGAAGGACAUGAGGAUCACCCAUGUUAGAGCUACCGAGUUCGGUGGCAA
[1]
  apparent Kd: 112 nM
[2]
  apparent Kd: 210 nM

## ACGGCAAUCACAGGAUAUGGUUACAUGAGGAUCACCCAUGUCAAGGGUCUAAUUAGGUAUAACUACCAGAAGGGUGAAGGCCUA
[1]
  apparent Kd: 74.4 nM
[2]
  apparent Kd: 105 nM

## AUGCUAGUGUGAGGAUAUUAACAUGAGGAUCACCCAUGUUGGAAGUACAUGACAUGAGGUACAUUUAAGAAGGUACAUUAGCAU
[1]
  apparent Kd: 69 nM
[2]
  apparent Kd: 77.1 nM
